According to the RNAGym collection of RNA variant scans (doi:10.1002/anie.201605470):

B1: Osa-1-4 twister ribozyme (parent)
chain: CCGCCUAACACUGCCAAUGCCGGUCCCAAGCCCGGAUAAAAGUGGAGGGGGCGG

Variants of: B1
Test: self-cleavage, relative activity (ratio to wild type); higher = more cleavage; co-transcriptional
Outline: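 Values are relative activity: the fraction cleaved, normalised to wild type. A doped DNA template for a 54-nucleotide twister ribozyme from Oryza sativa had 97 % wild-type base and 1 % of each other base at the 48 positions downstream of the cleavage site. The RNA was transcribed in vitro for 2 h at 37 °C so that it could cleave itself co-transcriptionally, then sequenced deeply, with cleavage status scored from the presence or absence of upstream sequence in reads.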

| Variant | self-cleavage |
| --- | --- |
| G45A U18G | 0.45 |
| G45A U18C | 0.29 |
| G45A U18A | 0.43 |
| G42C U12C | 0.08 |
| G42C U12G | 0.06 |
| G42C U12A | 0.09 |
| A41U U12G | 0.69 |
| A41U U12A | 1.05 |
| A41U U12C | 0.91 |
| G44C G49A | 0.11 |
| G44C G49U | 0.1 |
| G44C G49C | 0.07 |
| G42A U43C | 0.11 |
| G42A U43A | 0.16 |
| G42A U43G | 0.16 |
| G44U G45U | 0.08 |
| G44U G45A | 0.1 |
| G44U G45C | 0.06 |
| G44C U37C | 1 |
| G44C U37A | 0.71 |
| G44C U37G | 1.02 |
| G45A G53A | 0.09 |
| G45A G53C | 0.05 |
| G45A G53U | 0.07 |

| Variant | self-cleavage |
| --- | --- |
| G44C G50A | 0.5 |
| G44C G50C | 0.81 |
| G44C G50U | 1 |
| G42C G49A | 0.06 |
| G42C G49C | 0.07 |
| G42C G49U | 0.05 |
| G44A G51A | 0.79 |
| G44A G51U | 0.28 |
| G44A G51C | 0.08 |
| G42U U24A | 0.03 |
| G42U U24C | 0.03 |
| G42U U24G | 0.02 |
| G45C G47A | 0.05 |
| G45C G47C | 0.05 |
| G45C G47U | 0.05 |
| G42C G48A | 0.05 |
| G42C G48C | 0.07 |
| G42C G48U | 0.04 |
| G42C U18C | 0.21 |
| G42C U18G | 0.32 |
| G42C U18A | 0.23 |
| G44U G47U | 0.1 |
| G44U G47A | 0.14 |
| G44U G47C | 0.07 |

| Variant | self-cleavage |
| --- | --- |
| G42C U37A | 0.21 |
| G42C U37G | 0.39 |
| G42C U37C | 0.34 |
| G44A U37A | 0.7 |
| G44A U37G | 1 |
| G44A U37C | 1.01 |
| G44U U43C | 0.37 |
| G44U U43G | 0.11 |
| G44U U43A | 0.66 |
| G45A U43A | 0.09 |
| G45A U43G | 0.06 |
| G45A U43C | 0.09 |
| G45C G53A | 0.06 |
| G45C G53C | 0.05 |
| G45C G53U | 0.06 |
| G42C U43G | 0.09 |
| G42C U43A | 0.1 |
| G42C U43C | 0.11 |
| G42A G49A | 0.07 |
| G42A G49U | 0.06 |
| G42A G49C | 0.07 |
| G45A | 0.52 |
| G45C | 0.06 |
| G44C G48C | 0.08 |

| Variant | self-cleavage |
| --- | --- |
| G44C G48U | 0.07 |
| G44C G48A | 0.08 |
| G44U G50C | 0.83 |
| G44U G50A | 0.58 |
| G44U G50U | 0.97 |
| G42U U18C | 0.23 |
| G42U U18G | 0.28 |
| G42U U18A | 0.29 |
| G44C G53A | 0.81 |
| G44C G53U | 0.38 |
| G44C G53C | 0.09 |
| G44U G51A | 0.69 |
| G44U G51C | 0.07 |
| G44U G51U | 0.19 |
| G45A U37A | 0.25 |
| G45A U37G | 0.58 |
| G45A U37C | 0.55 |
| G44A U24G | 0.03 |
| G44A U24C | 0.08 |
| G44A U24A | 0.06 |
| G42U U12A | 0.06 |
| G42U U12G | 0.06 |
| G42U U12C | 0.05 |
| G44U G54U | 0.9 |

| Variant | self-cleavage |
| --- | --- |
| G44U G54C | 0.92 |
| G44U G54A | 0.88 |
| G42A G48C | 0.06 |
| G42A G48U | 0.05 |
| G42A G48A | 0.06 |
| G42U U43C | 0.09 |
| G42U U43A | 0.08 |
| G42U U43G | 0.09 |
| G44C U24A | 0.2 |
| G44C U24C | 0.2 |
| G44C U24G | 0.01 |
| G45A G50C | 0.06 |
| G45A G50U | 0.13 |
| G45A G50A | 0.23 |
| G45C G50C | 0.07 |
| G45C G50A | 0.08 |
| G45C G50U | 0.06 |
| G45A G47A | 0.06 |
| G45A G47U | 0.06 |
| G45A G47C | 0.05 |
| G42U G45A | 0.05 |
| G42U G45C | 0.03 |
| G42U G45U | 0.04 |
| G45A G51U | 0.07 |

| Variant | self-cleavage |
| --- | --- |
| G45A G51C | 0.06 |
| G45A G51A | 0.12 |
| G42A | 0.84 |
| G42U | 0.14 |
| G42C | 0.4 |
| A41U G53U | 0.36 |
| A41U G53A | 0.89 |
| A41U G53C | 0.11 |
| G42U G50C | 0.1 |
| G42U G50U | 0.12 |
| G42U G50A | 0.32 |
| G44U G49C | 0.08 |
| G44U G49U | 0.11 |
| G44U G49A | 0.12 |
| A41U U43G | 0.32 |
| A41U U43C | 0.33 |
| A41U U43A | 0.81 |
| G44A G45A | 0.16 |
| G44A G45C | 0.07 |
| G44A G45U | 0.07 |
| A41U U18C | 0.93 |
| A41U U18A | 0.92 |
| A41U U18G | 0.86 |
| G44A G49U | 0.07 |

| Variant | self-cleavage |
| --- | --- |
| G44A G49A | 0.07 |
| G44A G49C | 0.06 |
| G44U U18A | 0.83 |
| G44U U18G | 0.64 |
| G44U U18C | 0.69 |
| G42U G49C | 0.03 |
| G42U G49U | 0.04 |
| G42U G49A | 0.04 |
| G44A G50A | 0.71 |
| G44A G50U | 0.97 |
| G44A G50C | 0.91 |
| G44A U43G | 0.67 |
| G44A U43A | 0.88 |
| G44A U43C | 0.1 |
| G42A U18A | 0.71 |
| G42A U18C | 0.44 |
| G42A U18G | 0.66 |
| G42A G50C | 0.64 |
| G42A G50U | 0.83 |
| G42A G50A | 0.45 |
| G42A U12C | 0.1 |
| G42A U12A | 0.15 |
| G42A U12G | 0.09 |
